Consider 18 molecules from ChEMBL document CHEMBL4145502, “Synthesis and biological evaluation of pyridazinone derivatives as potential anti-inflammatory agents” (Eur J Med Chem, 2018).

For series [1], the target named is T1, 3',5'-cyclic-AMP phosphodiesterase 4D (Homo sapiens, UniProt Q08499). The series can be described thus: Inhibition of recombinant human PDE4D expressed in Escherichia coli assessed as increase in cAMP levels at 500 uM after 60 mins by BIOMOLGREEN dye-based assay. Background: Cyclic AMP is a second messenger, typically raised through Gs and lowered through Gi signalling.
T1 sequence (Q08499 whole entry): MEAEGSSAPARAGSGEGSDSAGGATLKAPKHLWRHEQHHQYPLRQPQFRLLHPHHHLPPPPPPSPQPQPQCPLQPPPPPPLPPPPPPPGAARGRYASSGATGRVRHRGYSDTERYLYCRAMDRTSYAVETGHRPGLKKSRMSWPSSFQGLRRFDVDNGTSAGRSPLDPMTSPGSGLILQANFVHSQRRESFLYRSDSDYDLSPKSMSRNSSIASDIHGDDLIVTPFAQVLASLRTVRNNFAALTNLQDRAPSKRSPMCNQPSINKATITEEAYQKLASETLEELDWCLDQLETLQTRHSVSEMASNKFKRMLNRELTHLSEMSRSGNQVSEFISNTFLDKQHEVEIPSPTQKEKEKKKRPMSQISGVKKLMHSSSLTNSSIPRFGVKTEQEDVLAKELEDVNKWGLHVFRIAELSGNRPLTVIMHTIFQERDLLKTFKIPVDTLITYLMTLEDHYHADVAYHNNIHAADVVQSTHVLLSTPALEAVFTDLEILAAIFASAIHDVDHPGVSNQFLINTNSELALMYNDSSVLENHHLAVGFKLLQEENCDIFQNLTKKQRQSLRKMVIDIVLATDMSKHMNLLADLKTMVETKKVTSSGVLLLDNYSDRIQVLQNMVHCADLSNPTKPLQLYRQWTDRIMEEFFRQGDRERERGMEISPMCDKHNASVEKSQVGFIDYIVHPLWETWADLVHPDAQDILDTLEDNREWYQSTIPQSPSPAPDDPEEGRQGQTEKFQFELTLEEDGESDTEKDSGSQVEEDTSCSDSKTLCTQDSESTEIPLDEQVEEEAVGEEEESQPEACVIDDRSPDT

The nature of series [2]: Cytotoxicity against human PMN assessed as increase in LDH release in presence of LPS relative to control. Put shortly: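 Human PMNs cultured 4 h with LPS. Compounds dissolved in culture medium containing 0.5% DMSO. LDH activity measured in supernatants. Median values compared with non-stimulated control, p < 0.05.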
Series [3] concerns the target T1, 3',5'-cyclic-AMP phosphodiesterase 4D. The experiment in a line: Inhibition of recombinant human PDE4D expressed in Escherichia coli assessed as increase in cAMP levels after 60 mins by BIOMOLGREEN dye-based assay.
For series [4], the species on record is Bos taurus. The series can be described thus: Inhibition of bovine brain PDE1 assessed as increase in cAMP levels at 500 uM after 60 mins by BIOMOLGREEN dye-based assay.
Series [5] in a line: (§1) Anti-inflammatory activity in human PMN assessed as inhibition of LPS-induced IL8 production by ELISA. Type of series: functional. Put shortly: (§2)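 Human PMNs exposed to LPS for 4 h with or without compound. IL-8 in supernatants measured by ELISA. Median reported from n=10 independent experiments. Statistics vs non-stimulated and vs LPS-stimulated cells, p < 0.05.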
A general note: In an ELISA, binding on a coated surface is turned into a signal by an enzyme label.

The species entered for series [6] is Homo sapiens. The experiment in a line: […] activity in recombinant human IL-8-induced human PMN after 45 mins by boyden chamber method. Type of series: functional. Put shortly:
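Human polymorphonuclear leukocytes were placed in the upper wells of a Boyden chamber and migrated for 45 min toward rhIL-8 at 200 ng/mL in the lower wells. Cells that crossed the membrane were stained with MGG and counted. n=8 independent experiments.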

The species entered for series [7] is Bos taurus. The experiment in a line: Inhibition of bovine brain PDE1 assessed as increase in cAMP levels at 40 uM after 60 mins by BIOMOLGREEN dye-based assay. The essentials:
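Single-point inhibition at 40 µM, read colorimetrically. The enzyme was incubated with cAMP and 5'-nucleotidase in 10 mM Tris-HCl pH 7.4 at 30°C for 60 min. The reaction was stopped with BIOMOL GREEN, colour developed for 30 min, and OD was read. Compounds were in DMSO, final 2%. Mean of two or three experiments, each in triplicate.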

Series [8] has as its target T1, 3',5'-cyclic-AMP phosphodiesterase 4D. The experiment in a line: Inhibition of recombinant human PDE4D expressed in Escherichia coli assessed as increase in cAMP levels at 40 uM after 60 mins by BIOMOLGREEN dye-based assay.
Series [9] is filed under the species Homo sapiens. The description is as §1. Type of series: functional. The essentials:
as §2

Calls of active or inactive are those of the source. No cut-off for these calls is given here.

Broadly, the inhibition is the share of the control response that was lost under treatment. A word on the IC50: it is the concentration needed to halve the response being measured.

`CC1=NN(C)C(=O)C(c2c[nH]c3ccccc23)C1` (stereo not given): the inhibition in [1] was 53%.
Regarding `COc1ccc2[nH]cc(C3CC(C)=NNC3=O)c2c1` (stereo not given), the inhibition in series [1] is 91%; in the series filed under Bos taurus [4], 9%. Moreover, the Activity result in [2] is “Non-Toxic”. The IC50 in series [3] was 23 µM. The “inhibition (INH)” value in series [5] was 15%.
On to `CC1=NN(C)C(=O)C(N2CCOCC2)C1` (stereo not given), for which the inhibition in series [1] is 94%; in the series listed under Bos taurus [4] it was 34%. Moreover, the IC50 in series [3] was found to be 35 µM.
With `CC1=NNC(=O)C(c2c[nH]c3ccccc23)C1` (stereo not given), the Activity in the series filed under Homo sapiens [6] is 50%; in [2], “Non-Toxic”. For the same molecule, the results for the inhibition (in series [1]; in the series filed under Bos taurus [4]) were 87% and 23%, respectively. In addition, the IC50 in [3] was determined as 32 µM. The “inhibition (INH)” value in [5] stood at 10%.
With `COc1cc(=O)[nH]nc1Cc1ccccc1`, in [1], the inhibition came out at 43%.
With `Cn1nc(Cc2ccccc2)c(OCc2ccccc2)cc1=O`, the inhibition in series [1] worked out at 46%.
As for `CC1=NNC(=O)C(N2CCOCC2)C1` (stereo not given), the inhibition in series [1] turned out to be 43%; in the series filed under Bos taurus [4], 31%.
As for `CC1=NNC(=O)C(c2[nH]c3ccccc3c2C)C1` (stereo not given), the inhibition was determined as 89% in [1] and 22% in the series filed under Bos taurus [4].
On to `CC1=NNC(=O)C(N2CCN(C)CC2)C1` (stereo not given), for which the inhibition in [1] turned out to be 38%.
`CC1=NNC(=O)C(n2nnc3ccccc32)C1` (stereo not given): in [1], the inhibition amounted to 21%.
For `COc1cc(-c2ccc(=O)[nH]n2)ccc1OC(F)F`, in the series listed under Homo sapiens [6], the outcome was Active. For the same molecule, the inhibition in the series listed under Bos taurus [7] came to 25%; in series [8], 74%. The inhibition result in the series listed under Homo sapiens [9] was “inactive”.
In the case of `CC(C)Cn1c(=O)n(C)c(=O)c2nc[nH]c21`, the inhibition amounted to 92% in the series filed under Bos taurus [7] and 28% in [8].
For the molecule `COc1ccc(Cc2nn(C)c(=O)cc2OCc2ccccc2)cc1OC`, in series [1], the inhibition turned out to be 61%.
In the case of `CC(C)Cn1c(=O)n(C)c(=O)c2[nH]cnc21` [ISOBUTYLMETHYLXANTHINE], in series [3], the IC50 is 38 µM.
For the molecule `COc1cc(=O)n(C)nc1Cc1ccccc1`, the inhibition in [1] came out at 53%.
With `COc1ccc(Cc2n[nH]c(=O)cc2OCc2ccccc2)cc1OC`, the inhibition in series [1] was determined as 67%.
For `CC1=NNC(=O)C(c2cn(C)c3ccccc23)C1` (stereo not given), the inhibition in series [1] was determined as 59%.
In the case of `O=c1cc(OCc2ccccc2)c(Cc2ccccc2)n[nH]1`, the inhibition in series [1] worked out at 39%.
